≈ marks a conversion by molar mass, not a printed value.
Legend:
Klebsiella pneumoniae [1] = experiment: Antibacterial activity against Klebsiella pneumoniae RITCC 1249 at 100 ul after overnight incubation by agar well diffusion method; type: functional
Procedure, shortened: (§1)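 Agar well diffusion. Inoculum came from a 12 h, 37 °C enrichment culture in 1 ml Mueller–Hinton broth and was spread on Mueller–Hinton agar. Wells cut with a 6 mm cork borer and filled with 100 µL of compound solution; methanol blank. Incubated overnight at 37 °C, then inhibition zone diameter measured. Triplicate, averaged.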

Pseudomonas aeruginosa [2] = experiment: Antibacterial activity against Pseudomonas aeruginosa RITCC 1547 at 100 ul after overnight incubation by agar well diffusion method; type: functional; procedure, shortened: as §1
Bacillus anthracis [3] = experiment: Antibacterial activity against Bacillus anthracis RITCC 1036 at 100 ul after overnight incubation by agar well diffusion method; type: functional
Pseudomonas aeruginosa [4] = experiment: Antibacterial activity against Pseudomonas aeruginosa RITCC 1547 after 24 hrs by macrodilution broth susceptibility assay; type: functional; conditions: RITCC 1547, 24 h
Procedure, shortened: (§2)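 Macro-dilution broth series of 12 tubes, each holding 1 ml Mueller–Hinton broth. Tube one received 1 ml of 100 mg/ml test solution, then serial dilution down the series. Added 1 ml bacterial suspension matched to 0.5 McFarland (1.5 ×10⁸ cfu/ml). Incubated 37 °C for 24 h. MIC taken as the last tube without turbidity.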

Streptococcus agalactiae [5] = experiment: Antibacterial activity against Streptococcus agalactiae RITCC 1913 at 100 ul after overnight incubation by agar well diffusion method; type: functional; procedure, shortened: as §1
Streptococcus pyogenes [6] = experiment: Antibacterial activity against Streptococcus pyogenes RITCC 1940 at 100 ul after overnight incubation by agar well diffusion method; type: functional; procedure, shortened: as §1
Bacillus anthracis [7] = experiment: Antibacterial activity against Bacillus anthracis RITCC 1036 after 24 hrs by macrodilution broth susceptibility assay; type: functional; conditions: RITCC 1036, 24 h
Staphylococcus aureus [8] = experiment: Antibacterial activity against Staphylococcus aureus RITCC 1885 at 100 ul after overnight incubation by agar well diffusion method; type: functional; procedure, shortened: as §1
Klebsiella pneumoniae [9] = experiment: Antibacterial activity against Klebsiella pneumoniae RITCC 1249 after 24 hrs by macrodilution broth susceptibility assay; type: functional; conditions: RITCC 1249, 24 h; procedure, shortened: as §2
Staphylococcus aureus [10] = experiment: Antibacterial activity against Staphylococcus aureus RITCC 1885 after 24 hrs by macrodilution broth susceptibility assay; type: functional; conditions: RITCC 1885, 24 h; procedure, shortened: as §2
Streptococcus pyogenes [11] = experiment: Antibacterial activity against Streptococcus pyogenes RITCC 1940 after 24 hrs by macrodilution broth susceptibility assay; type: functional; conditions: RITCC 1940, 24 h; procedure, shortened: as §2
Streptococcus agalactiae [12] = experiment: Antibacterial activity against Streptococcus agalactiae RITCC 1913 after 24 hrs by macrodilution broth susceptibility assay; type: functional; conditions: RITCC 1913, 24 h; procedure, shortened: as §2
Streptococcus pyogenes [13] = experiment: Antibacterial activity against Streptococcus pyogenes RITCC 1940 at 10 ug after overnight incubation by agar well diffusion method; type: functional, organism-based
Procedure, shortened: (§3)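 Bacteria were enriched in 1 ml Mueller–Hinton broth at 37 °C for 12 h, then cultured on Mueller–Hinton agar. Wells were cut with a 6 mm cork borer and filled with test solution, with gentamicine as the standard antibiotic. Plates were incubated overnight at 37 °C and inhibition-zone diameters were measured. Values are the average of triplicates. A methanol-only blank was included.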

Klebsiella pneumoniae [14] = experiment: Antibacterial activity against Klebsiella pneumoniae RITCC 1249 at 10 ug after overnight incubation by agar well diffusion method; type: functional, organism-based; procedure, shortened: as §3
Bacillus anthracis [15] = experiment: Antibacterial activity against Bacillus anthracis RITCC 1036 at 10 ug after overnight incubation by agar well diffusion method; type: functional, organism-based

Question: How did the “inhibition zone (IZ)” value (Klebsiella pneumoniae [1]) turn out when `Oc1ccc(Br)cc1/C=N/CCSCCc1ccccn1` was run?
Answer: 30 mm

Question: What about the “inhibition zone (IZ)” value (Pseudomonas aeruginosa [2]) of the same compound?
Answer: 20 mm

Question: What about the “inhibition zone (IZ)” value (Bacillus anthracis [3]) of the same compound?
Answer: 50 mm

Question: What about the MIC (Pseudomonas aeruginosa [4]) of the same compound?
Answer: 25 mg/mL (≈ 68.4 mM)

Question: What about the “inhibition zone (IZ)” value (Streptococcus agalactiae [5]) of the same compound?
Answer: 50 mm

Question: And the “inhibition zone (IZ)” value (Streptococcus pyogenes [6])?
Answer: 40 mm

Question: And the MIC (Bacillus anthracis [7])?
Answer: 3.12 mg/mL (≈ 8.55 mM)

Question: And the “inhibition zone (IZ)” value (Staphylococcus aureus [8])?
Answer: 40 mm

Question: What about the MIC (Klebsiella pneumoniae [9]) of the same compound?
Answer: 12.5 mg/mL (≈ 34.2 mM)

Question: And the MIC (Staphylococcus aureus [10])?
Answer: 6.25 mg/mL (≈ 17.1 mM)

Question: And the MIC (Streptococcus pyogenes [11])?
Answer: 6.25 mg/mL (≈ 17.1 mM)

Question: What about the MIC (Streptococcus agalactiae [12]) of the same compound?
Answer: 3.12 mg/mL (≈ 8.55 mM)

Question: For `O=[N+]([O-])c1ccc(O)c(/C=N/CCSCCc2ccccn2)c1`, which “inhibition zone (IZ)” value (Klebsiella pneumoniae [1]) is on record?
Answer: 20 mm

Question: And the “inhibition zone (IZ)” value (Pseudomonas aeruginosa [2])?
Answer: 20 mm

Question: And the “inhibition zone (IZ)” value (Bacillus anthracis [3])?
Answer: 20 mm

Question: What about the MIC (Pseudomonas aeruginosa [4]) of the same compound?
Answer: 25 mg/mL (≈ 75.4 mM)

Question: And the “inhibition zone (IZ)” value (Streptococcus agalactiae [5])?
Answer: 30 mm

Question: What about the “inhibition zone (IZ)” value (Streptococcus pyogenes [6]) of the same compound?
Answer: 40 mm

Question: What about the MIC (Bacillus anthracis [7]) of the same compound?
Answer: 25 mg/mL (≈ 75.4 mM)

Question: What about the “inhibition zone (IZ)” value (Staphylococcus aureus [8]) of the same compound?
Answer: 20 mm

Question: And the MIC (Klebsiella pneumoniae [9])?
Answer: 25 mg/mL (≈ 75.4 mM)

Question: What about the MIC (Staphylococcus aureus [10]) of the same compound?
Answer: 25 mg/mL (≈ 75.4 mM)

Question: What about the MIC (Streptococcus pyogenes [11]) of the same compound?
Answer: 6.25 mg/mL (≈ 18.9 mM)

Question: And the MIC (Streptococcus agalactiae [12])?
Answer: 12.5 mg/mL (≈ 37.7 mM)

Question: How did the “inhibition zone (IZ)” value (Klebsiella pneumoniae [1]) turn out when `COc1ccc(O)c(/C=N/CCSCCc2ccccn2)c1` was run?
Answer: 20 mm

Question: What about the “inhibition zone (IZ)” value (Pseudomonas aeruginosa [2]) of the same compound?
Answer: 10 mm

Question: What about the “inhibition zone (IZ)” value (Bacillus anthracis [3]) of the same compound?
Answer: 20 mm

Question: What about the MIC (Pseudomonas aeruginosa [4]) of the same compound?
Answer: 50 mg/mL (≈ 158 mM)

Question: And the “inhibition zone (IZ)” value (Streptococcus agalactiae [5])?
Answer: 20 mm

Question: And the “inhibition zone (IZ)” value (Streptococcus pyogenes [6])?
Answer: 40 mm

Question: And the MIC (Bacillus anthracis [7])?
Answer: 25 mg/mL (≈ 79 mM)

Question: And the “inhibition zone (IZ)” value (Staphylococcus aureus [8])?
Answer: 10 mm

Question: And the MIC (Klebsiella pneumoniae [9])?
Answer: 25 mg/mL (≈ 79 mM)

Question: And the MIC (Staphylococcus aureus [10])?
Answer: 50 mg/mL (≈ 158 mM)

Question: And the MIC (Streptococcus pyogenes [11])?
Answer: 6.25 mg/mL (≈ 19.8 mM)

Question: And the MIC (Streptococcus agalactiae [12])?
Answer: 25 mg/mL (≈ 79 mM)

Question: What does the source list for GENTAMICIN?
Answer: inhibition zone (IZ) (Streptococcus pyogenes [13]): 20 mm; inhibition zone (IZ) (Klebsiella pneumoniae [14]): 20 mm; inhibition zone (IZ) (Bacillus anthracis [15]): 32 mm

— ChEMBL document CHEMBL1155281, “Synthesis, spectroscopic characterization and antibacterial activity of new cobalt(II) complexes of unsymmetrical tetradentate (OSN2) Schiff base ligands” (2009)
